# Published values collected from several papers.
# Target: Mitogen-activated protein kinase 3 (MAPK3, Homo sapiens, UniProt P27361)
Compound,effect on,technique,concentration,remaining binding [%]
COc1cc(-c2cn(C3CCc4ccccc4N(CC(F)(F)F)C3=O)nn2)ccc1-n1ccc(C)n1 (centres unmarked),cell-free assay,competition with immobilised ligand,1 µM,100
C=CC(=O)N1CCC(C(=O)NCC(=O)N2CCN(c3nc(-c4cnc(N)nc4C(F)F)nc(N4CCOCC4)n3)CC2)CC1,binding,competition with immobilised ligand,1 µM,100
CC1CCCN1c1nccc(-c2cnn3ncccc23)n1 (centres unmarked),binding,,1 µM,86
CCN1CCN(Cc2ccc(C(=O)Nc3ccc(C)c(Oc4ccc5c(c4)CC(=O)N5)c3)cc2C(F)(F)F)CC1,binding,competition with immobilised ligand,1 µM,100
N[C@H]1CCN(c2nccc(-c3cnn4ncccc34)n2)C1,binding,,1 µM,91
O=C(Nc1cccnn1)N1CC(C/C=C/c2cncc(Oc3ccc(C(F)(F)F)cn3)n2)C1,cell-free assay,competition with immobilised ligand,1 µM,99
O=C(NCCCN1CCOCC1)c1ccc(Nc2nccc(-c3cc4ccccc4s3)n2)cc1,binding,competition with immobilised ligand,1 µM,100
C[C@H]1CCN(c2nccc(-c3cnn4ncccc34)n2)C1,binding,,1 µM,83
Cn1cc(Cl)c2c(Oc3c(F)cc(Nc4cc(Cl)nc(N)n4)cc3F)ccnc21,cell-free assay,competition with immobilised ligand,0.1 µM,98
O=C(Nc1c[nH]nc1C(=O)NC1CCNCC1)c1cc(F)cc(F)c1,binding,competition with immobilised ligand,1 µM,100
CC(C)(C)c1ccc(-c2nc(CBr)nn2-c2cccc(O)c2)cc1,cell-free assay,competition with immobilised ligand,10 µM,91
C[C@H](c1cccc(C#N)c1)n1cc(Cl)cc(C(N)=O)c1=N,cell-free assay,competition with immobilised ligand,1 µM,97
CN(CCCC(F)(F)F)c1nccc(-c2cnn3ncccc23)n1,binding,,1 µM,97
COc1ncc2cc3ccccc3nc2c1C#N,cell-free assay,competition with immobilised ligand,5 µM,93
C[C@@H]1CN(c2ccc3ncc(-c4ccc5[nH]nc(C6CC6)c5c4)n3n2)C[C@H](C)O1,binding,competition with immobilised ligand,50 nM,100
CN(c1nccc(-c2cnn3ncccc23)n1)C1CC1,binding,,1 µM,89
C[C@@H](c1ccc(-n2cnc3c(N)ncnc32)cc1)N1CCc2nn(C)c(Cc3ccccc3)c2C1=O,binding,competition with immobilised ligand,0.1 µM,100
CN(C)c1nccc(-c2cnn3ncccc23)n1,binding,,1 µM,100
CN([C@@H]1CCc2c(CC(=O)O)c3cc(S(C)(=O)=O)ccc3n2C1)S(=O)(=O)c1ccc(F)cc1,cell-free assay,competition with immobilised ligand,1 µM,92
O=C(c1ccc(Nc2nccc(-c3cc4ccccc4s3)n2)cc1)N1CCC(N2CCCC2)CC1,binding,competition with immobilised ligand,1 µM,100
CC(=O)C1=C(C)N(c2cccc(C(F)(F)F)c2)C(=O)N[C@@H]1c1ccc(C#N)nc1,cell-free assay,competition with immobilised ligand,1 µM,97.1
O=C(c1ccc(Nc2ncc(Cl)c(-c3cc4ccccc4s3)n2)cc1)N1CCC(N2CCCC2)CC1,binding,competition with immobilised ligand,1 µM,97
O=C(O)[C@@H]1[C@@H](Cn2nnc3ccccc3c2=O)CC[C@H]1C(=O)c1ccc(OCCC2CCOCC2)cc1,cell-free assay,competition with immobilised ligand,1 µM,100
F[C@@H]1CCN(c2nccc(-c3cnn4ncccc34)n2)C1,binding,,1 µM,85
C[C@@H]1CN(c2cc(-c3nn(C)c4ccc(OC5(C)CC5)cc34)ncn2)C[C@H](C)O1,cell-free assay,competition with immobilised ligand,1 µM,100
CNC(=O)[C@@H]1CC[C@@H](n2c(-c3ccc4cnccc4c3)nc3ccc(C(=O)NCc4cccc(C(N)=O)c4)cc32)C1,binding,competition with immobilised ligand,1 µM,100
